In ChEMBL document CHEMBL1938334, “Quinoline tricyclic derivatives. Design, synthesis and evaluation of the antiviral activity of three new classes of RNA-dependent RNA polymerase inhibitors” (Bioorg Med Chem, 2011) one finds EC50 and CC50 data, which are given here for 18 compounds.

One series has as its system Reovirus sp. Briefly: Antiviral activity against Reovirus type-1 3651 infected in hamster BHK21 cells assessed as inhibition of virus-induced cytopathogenicity after 3 to 4 days by MTT assay. It is filed as functional, organism-based. Conditions: Reovirus sp., 3651, BHK-21. The essentials: (§1)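 Host cells were seeded in 96-well plates at 3×10^4 cells/well (MDBK) or 5×10^4 cells/well (BHK-21) and grown to confluent monolayers overnight. They were infected at m.o.i. 0.01 in maintenance MEM with 0.5% inactivated FBS. Serial compound dilutions were added after 1 h. Viability was read by MTT after 3–4 days at 37 °C. EC50 was taken by linear regression against untreated controls. Mean of three determinations.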

For another series, the system named is Human orthopneumovirus. Briefly: Antiviral activity against Human respiratory syncytial virus A2 infected in african green monkey Vero 76 cells assessed as reduction of virus-induced plaque formation after 5 days using crystal violet staining. Conditions: 120 h. The format is functional, organism-based.
The nature of series [1]: Cytotoxicity against BHK21 cells after 48 to 96 hrs by MTT assay. The format is cell-based, Mesocricetus auratus, BHK-21. To be noted: hamster. In outline:
(§2)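 MDBK seeded at 6×10^5 and BHK at 1×10^6 cells/mL in MEM-Earle's with L-glutamine, 1 mM pyruvate, kanamycin, plus 10% horse serum (MDBK) or 10% FBS (BHK). Cells were grown at 37 °C, 5% CO2 with serial compound dilutions (DMSO stocks diluted in medium). Viability by MTT after 48–96 h. CC50 was taken by linear regression versus untreated controls; three independent determinations.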
(In general: Tetrazolium dyes change colour on reduction, which living cells bring about.)

A short description of series [2]: Cytotoxicity against human MT4 cells after 96 hrs by MTT assay. It is filed as cell-based. In outline:
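Exponentially growing MT-4 cells seeded at 1×10^5 cells/mL in RPMI-1640 with 10% FBS, penicillin and streptomycin. Incubated with serial compound dilutions at 37 °C, 5% CO2 for 96 h; viability by MTT. CC50 by linear regression relative to untreated controls; mean of three independent determinations.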

Series [3] concerns Vesicular stomatitis Indiana virus. The series is described as follows: Antiviral activity against clinical isolate Vesicular stomatitis Indiana virus infected in african green monkey Vero 76 cells assessed as reduction of virus-induced plaque formation after 2 days using crystal violet staining. The format is functional, organism-based. Conditions: 48 h.
Series [4] is described as follows: Cytotoxicity against MDBK cells after 48 to 96 hrs by MTT assay. It is filed as cell-based, Bos taurus. To be noted: cattle. In outline:
as §2

The next series deals with Poliovirus 1. The series is described as follows: Antiviral activity against Human poliovirus 1 strain Sabin Chat infected in african green monkey Vero 76 cells assessed as virus-induced reduction of plaque formation after 2 days using crystal violet staining. The format is functional, cell-based. To be noted: Enterovirus C, 48 h.
The nature of series [5]: Cytotoxicity against african green monkey Vero 76 cells after 48 to 96 hrs by crystal violet staining. The format is cell-based. Conditions: chlorocebus sabaeus. In outline:
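Vero-76 cells were seeded at 4×10^5 cells/mL in D-MEM with L-glutamine, kanamycin and 10% FBS, then exposed to serial compound dilutions at 37 °C, 5% CO2 for 48–96 h. Viability was read by crystal violet staining. 50% cytotoxic concentration by linear regression relative to untreated controls; mean of three independent determinations.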

For series [6], the system named is Human immunodeficiency virus 1. The series is described as follows: Antiviral activity against HIV1 3B infected in human MT4 cells assessed as inhibition of virus-induced cytopathogenicity after 4 days by MTT assay. The format is functional, organism-based. To be noted: Human immunodeficiency virus 1, 3B, MT4, 96 h. In outline: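 MT-4 cells (1×10^4 per well) were infected with HIV-1 IIIB at 100 CCID50, m.o.i. 0.01, together with serial compound dilutions. Viability was read by MTT after 4 days at 37 °C. EC50 was taken by linear regression versus untreated controls. Mean of three determinations.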
Background: Protection from cytopathic effect is a common read-out in antiviral testing.

A further series has as its system Yellow fever virus. The series is described as follows: Antiviral activity against Yellow fever virus 17D Stamaril Pasteur J07B01 infected in hamster BHK21 cells assessed as inhibition of virus-induced cytopathogenicity after 3 to 4 days by MTT assay. It is filed as functional, cell-based. Conditions: Stamaril Pasteur J07B01, BHK-21. The essentials:
as §1

A short description of series [7]: Antiviral activity against Bovine viral diarrhea virus 1-NADL infected in MDBK cells assessed as inhibition of virus-induced cytopathogenicity after 3 to 4 days by MTT assay. The format is functional, cell-based. Conditions: Bovine viral diarrhea virus isolates and strains. In outline:
as §1

Series [8] is described as follows: Antiviral activity against Vaccinia virus Lister Elstree infected in african green monkey Vero 76 cells assessed as reduction of virus-induced plaque formation after 3 days using crystal violet staining. It is filed as functional, cell-based. Conditions: 72 h.
Another series relates to Human alphaherpesvirus 1. The series is described as follows: Antiviral activity against Human herpesvirus 1 strain KOS infected in african green monkey Vero 76 cells assessed as reduction of virus-induced plaque formation after 3 days using crystal violet staining. It is filed as functional, organism-based. Conditions: Human alphaherpesvirus 1, KOS, 72 h.
Another series concerns Coxsackievirus B5. The series is described as follows: Antiviral activity against Human coxsackievirus B5 Ohio-1 infected in african green monkey Vero 76 cells assessed as reduction of virus-induced plaque formation after 3 days using crystal violet staining. Conditions: Enterovirus B, Ohio-1, Vero, 72 h. The format is functional, organism-based.

For the compound `Clc1c2ncccc2cc2nn[nH]c12`, the EC50 (in the series on Reovirus sp.; in the series with Human orthopneumovirus; in series [3]; in the series with Poliovirus 1; in series [6]; with Yellow fever virus) was over 100 µM throughout. Further, the EC50 (in series [7]; in series [8]; with Human alphaherpesvirus 1; in the series on Coxsackievirus B5) was over 100 µM each time. Further, the CC50 in series [1], in [4] and in [5] was over 100 µM in each case. In series [2], this compound gave a CC50 at 96 h of over 100 µM.
`[O-][n+]1n[nH]c2c(Cl)c3nccc(O)c3cc21`: the EC50 (in the series with Reovirus sp.; in the series on Human orthopneumovirus; in series [3]; in the series on Poliovirus 1; in series [6]; in the series on Yellow fever virus) was over 100 µM in each case. In addition, the EC50 (in series [7]; in series [8]; in the series on Coxsackievirus B5) was over 100 µM each time. Further, the CC50 in series [1], in series [4] and in [5] was over 100 µM each time. Further, the CC50 at 96 h in series [2] was over 100 µM.
As to `O=[N+]([O-])c1c2cccnc2c(Cl)c2[nH]n[n+]([O-])c12`, the EC50 (in the series with Human orthopneumovirus; in series [3]; in the series on Poliovirus 1; in series [6]; with Yellow fever virus; in series [7]) was over 100 µM throughout. Besides, the EC50 (in series [8]; with Coxsackievirus B5) was over 100 µM throughout. Also, the CC50 in series [1], in [4] and in series [5] was over 100 µM in each case. This compound registered a CC50 at 96 h in series [2] of over 100 µM.
For `CC(=O)n1nnc2c(Cl)c3ncccc3cc21`, the EC50 in the series on Human orthopneumovirus was over 100 µM; in series [3], over 100 µM; in the series with Poliovirus 1, over 100 µM; in series [6], over 46 µM; in the series on Yellow fever virus, over 72 µM; in [7], over 30 µM. Further, the EC50 (in series [8]; in the series on Human alphaherpesvirus 1; with Coxsackievirus B5) was over 100 µM in each case. Moreover, the figures for the CC50 in series [1], in series [4] and in series [5] were 72 µM, 30 µM and over 100 µM, respectively. In series [2], this compound came in with a CC50 at 96 h of 46 µM.
Turning to `c1cnc2cc3[nH]cnc3cc2c1`, the half-maximal effective concentration (EC50) (with Reovirus sp.; in [3]; with Poliovirus 1; in [6]; in the series on Yellow fever virus; in [7]) was over 100 µM in each case. Besides, the EC50 (in series [8]; in the series with Human alphaherpesvirus 1; with Coxsackievirus B5) was over 100 µM throughout. Moreover, the CC50 in [1], in series [4] and in series [5] was over 100 µM throughout. Also, the CC50 at 96 h in series [2] was over 100 µM.
Consider `Clc1c2ncccc2cc2nc[nH]c12`, for which the EC50 (in the series with Reovirus sp.; in series [3]; with Poliovirus 1; in [6]; in the series with Yellow fever virus; in series [7]) was over 100 µM throughout. Moreover, the EC50 (in series [8]; with Human alphaherpesvirus 1; in the series with Coxsackievirus B5) was over 100 µM in each case. The cytotoxic concentration (CC50) in [1], in series [4] and in series [5] was over 100 µM each time. The compound also displayed a CC50 at 96 h in series [2] of over 100 µM.
Consider `O=[N+]([O-])c1ccc(-c2nc3cc4cccnc4cc3[nH]2)cc1`, for which the EC50 with Reovirus sp. was 67 µM; in the series with Human orthopneumovirus, over 95 µM; in series [3], over 95 µM; in the series on Poliovirus 1, over 95 µM; in [6] it was over 100 µM; with Yellow fever virus it was over 100 µM. Also, the EC50 is 20 µM in series [7], over 95 µM in [8] and 35 µM in the series on Coxsackievirus B5. In addition, the CC50 is over 100 µM in [1], 90 µM in series [4] and 95 µM in series [5]. The CC50 at 96 h in [2] is over 100 µM.
Regarding `O=[N+]([O-])c1ccc(-c2nc3cc4cccnc4cc3[nH]2)c2ccccc12`, the EC50 was 50 µM with Reovirus sp.; over 100 µM in the series on Human orthopneumovirus; over 100 µM in [3]; over 100 µM with Poliovirus 1; over 6 µM in [6]; over 100 µM in the series on Yellow fever virus. Also, the figures for the concentration for a half-maximal effect (EC50) (in series [7]; in series [8]; in the series with Coxsackievirus B5) were over 18 µM, over 100 µM and over 100 µM, respectively. Also, the results for the CC50 in series [1], in [4] and in [5] were over 100 µM, 18 µM and over 100 µM, respectively. In series [2], the CC50 at 96 h came out at 6 µM.
Take `c1cnc2cc3nccnc3cc2c1`: the CC50 in series [1], in series [4] and in series [5] was over 100 µM in each case. Also, the 50% cytotoxic concentration (CC50) at 96 h in series [2] was over 100 µM. Moreover, the concentration giving a half-maximal response (EC50) (in series [3]; in the series on Poliovirus 1; in [6]; in the series with Yellow fever virus; in series [7]; in [8]) was over 100 µM in each case. Further, the EC50 in the series on Human alphaherpesvirus 1 and in the series with Coxsackievirus B5 was over 100 µM in each case.
`C[C@@]1(O)[C@H](O)[C@@H](CO)O[C@H]1n1ccc(N)nc1=O`: in the series with Reovirus sp., the EC50 was 16 µM. The same compound came in with a CC50 in series [1] of over 100 µM.
`c1cnc2cc3[nH]nnc3cc2c1`: the EC50 is over 100 µM in the series on Reovirus sp.; over 100 µM in the series with Human orthopneumovirus; over 100 µM in series [3]; over 100 µM in the series with Poliovirus 1; over 40 µM in series [6]; over 100 µM in the series on Yellow fever virus. Moreover, the EC50 (in series [7]; in series [8]; in the series on Human alphaherpesvirus 1; in the series with Coxsackievirus B5) was over 100 µM in each case. The CC50 in series [1], in [4] and in series [5] was over 100 µM throughout. The CC50 at 96 h in series [2] came to 40 µM.
`[O-][n+]1n[nH]c2c(Cl)c3ncccc3cc21`: the EC50 (in the series on Human orthopneumovirus; in series [3]; with Poliovirus 1; in [6]; with Yellow fever virus; in series [7]) was over 100 µM throughout. In addition, the EC50 in [8] was over 100 µM; with Human alphaherpesvirus 1, over 100 µM; with Coxsackievirus B5 it was 86 µM. The CC50 in series [1], in series [4] and in [5] was over 100 µM in each case. The same compound showed a CC50 at 96 h in [2] of over 100 µM.
`C[C@@]1(O)[C@H](O)[C@@H](CO)O[C@H]1n1cnc2c(=O)[nH]c(N)nc21` [2'-B-METHYL-GUANOSINE]: the CC50 in series [1] and in series [4] was over 10 µM each time. Moreover, the EC50 turned out to be 1.9 µM with Yellow fever virus and 1.1 µM in [7].
In series [5], `C#C[C@@]1(O)[C@H](O)[C@@H](CO)O[C@H]1n1ccc(N)nc1=O` [2'-ETHYNYL-D-CYTIDINE] gave a CC50 of over 100 µM. Besides, the EC50 in the series with Coxsackievirus B5 was 27 µM.
As to `O=c1cnn([C@@H]2O[C@H](CO)[C@@H](O)[C@H]2O)c(=O)[nH]1` [6-AZAURIDINE], in the series with Human orthopneumovirus, the EC50 came out at 1.2 µM. In series [5], this compound came in with a CC50 of at least 12.5 µM.
Turning to `Nc1nc2c(ncn2COCCO)c(=O)[nH]1` [ACYCLOVIR], in series [5], the CC50 was over 100 µM.
Compound `O=C1Nc2ccc(Cl)cc2[C@@](C#CC2CC2)(C(F)(F)F)O1` [EFAVIRENZ] gave a CC50 at 96 h in series [2] of 40 µM.
In series [5], `COc1c(C)c2c(c(O)c1C/C=C(\C)CCC(=O)O)C(=O)OC2` [MYCOPHENOLIC ACID] gave a CC50 of at least 12.5 µM. Besides, the EC50 in series [8] is 1.5 µM.

One may read the EC50 as the concentration that produces a half-maximal response. Usually CC50 stands for the concentration giving 50% cytotoxicity.
